Most compounds without a hit are left out; they make up all but 1.5% or so of the library.
CCR6 antag: CCR6 receptor antagonists, primary screen, cell-based, CHO-K1, luminescence, beta-arrestin, uHTS. C-C chemokine receptor type 6 (Homo sapiens), P51684. CHO-K1 CCR6 PathHunter beta-arrestin, CCL20-stimulated. inhibition, % at 20 µM. 340,000 compounds, 0.49% hits;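 active = compounds whose inhibition of the agonist-driven luminescence signal at 20 µM reaches about 50%, limit read from the data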;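 note: cells stimulated with CCL20 at 14 nM final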
APJ agonist: agonists of human apelin receptor APJ, primary screen, CHO-K1 cells, PathHunter beta-arrestin, luminescence | activation, % at 20 µM | P35414 | 0% DMSO wells, 100% apelin | 330,000 compounds, 0.11% hits;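 active = activation more than six SD over the plate average, tested at 20 µM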
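Test system: CHO-K1 APJ beta-arrestin complementation cell line. Amount: cell density 1000 per well. Controls: DMSO negative, 10 nM Apelin-13 positive. Signal: luminescent beta-gal fragment complementation, chemiluminescent substrate. Read-out basis: agonist-driven arrestin binding to APJ. Timing: compound stimulation 90 min at 25 °C, detection 60 min.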
EBI2 antag: EBI2 receptor antagonists, beta-arrestin recruitment, primary screen, cell-based, luminescence, 7a,25-OHC stimulation, uHTS. G-protein coupled receptor 183 (Homo sapiens), P32249. 7a,25-OHC stimulated. inhibition, % at 5 µM. 360,000 compounds, 0.81% hits. AID 651636, 2012; in the data active = inhibition above about 38%;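 note: enzyme fragment complementation signal reports receptor beta-arrestin coupling in cells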
Target sequence (P32249 whole entry, looked up, the tested form may be a part): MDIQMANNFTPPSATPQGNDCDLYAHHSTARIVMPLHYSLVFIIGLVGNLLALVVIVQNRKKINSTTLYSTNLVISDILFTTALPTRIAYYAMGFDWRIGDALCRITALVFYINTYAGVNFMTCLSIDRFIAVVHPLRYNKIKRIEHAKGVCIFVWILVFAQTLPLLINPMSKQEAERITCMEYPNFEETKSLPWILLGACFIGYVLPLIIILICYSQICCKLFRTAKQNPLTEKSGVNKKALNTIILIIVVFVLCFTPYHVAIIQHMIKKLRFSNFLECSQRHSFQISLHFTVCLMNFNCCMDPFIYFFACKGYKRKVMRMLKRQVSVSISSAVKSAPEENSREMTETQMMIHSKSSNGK
APJ antag: antagonists of human apelin receptor APJ, primary screen, CHO-K1 cells, beta-arrestin complementation, luminescence | P35414 | inhibition, % at 20 µM | 330,000 compounds, 0.32% hits | AID 2521, 2010;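 active = inhibition above about 40% at 20 µM, limit read from the data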;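 note: cells challenged with 10 nM apelin-13 agonist together with compound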
CXCR6 inh: CXCR6 receptor inhibitors, primary screen, cell-based, beta-arrestin, luminescence, CHO-K1 PathHunter, 1536-well | inhibition, % at 20 µM | 360,000 compounds, 0.36% hits; in the data active = inhibition above about 34%, passing the limit was not always enough;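 note: antagonist mode with CXCL16 agonist at 10 nM final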
Target sequence (O00574 whole entry, looked up): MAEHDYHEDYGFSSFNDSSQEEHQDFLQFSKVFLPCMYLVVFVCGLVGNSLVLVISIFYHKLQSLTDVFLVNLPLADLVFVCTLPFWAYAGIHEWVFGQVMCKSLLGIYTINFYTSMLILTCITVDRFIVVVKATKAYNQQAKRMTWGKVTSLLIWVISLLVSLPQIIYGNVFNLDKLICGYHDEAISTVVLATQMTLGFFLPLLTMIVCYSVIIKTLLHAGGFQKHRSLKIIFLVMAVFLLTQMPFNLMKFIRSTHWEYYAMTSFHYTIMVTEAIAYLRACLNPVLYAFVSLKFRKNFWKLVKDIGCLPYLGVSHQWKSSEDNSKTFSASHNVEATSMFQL
Of the large screens only hits and unclear results are named; the others gave an inactive call.

Cc1ccc(OCC(=O)NNC(=O)C2CCN(c3ncnc4sc(C)c(C)c34)CC2)cc1	none
COC(=O)c1ccc(NC(=S)NC(=O)c2cc(-c3ccccc3)nc3ccccc23)cc1	CCR6 antag 53
FC(F)(F)c1ccccc1Cc1c(-c2ccc(Cl)cc2)nc2c3ccccc3ccn12	none (no result: CCR6 antag, APJ agonist, APJ antag)
COc1ccc(C[C@H]2c3cc(O)c(OC)cc3CC[N+]2(C)[O-])cc1O (stereo not given in full)	CCR6 antag 59
CC1Oc2ccccc2C=C1/C=N\NC(=O)c1cccnc1 (stereo not given)	none
C=CCc1cccc(/C=N/NC(=O)C(C)Nc2ccc(C)cc2)c1O (stereo not given)	EBI2 antag 41
O=C1/C(=C/c2ccc(O)cc2)SC(=S)N1Cc1cccnc1	APJ antag 47
CN1CCN(S(=O)(=O)c2ccc(NC(=S)NC(=O)c3ccc(Cl)cc3)cc2)CC1	none (no result: APJ agonist, APJ antag)
COc1cc(/C=N/NC(=O)c2nc(-c3ccccc3)n(-c3ccccc3)n2)ccc1O	none
COc1ccc(CCNC(=O)Cn2c(=O)[nH]c3ccsc3c2=O)cc1OC	none
Cc1ccnc(NC(=S)N2CCN(c3cccc(C(F)(F)F)c3)CC2)c1	CCR6 antag 50.6
CC(=O)NC(c1cccc(F)c1)c1nc(/C=C/c2ccccc2)cs1 (stereo not given)	none (no result: CCR6 antag, APJ agonist, APJ antag)
N#C/C(=C/c1ccc(-c2ccccc2[N+](=O)[O-])o1)C(N)=O	none
O=[N+]([O-])c1ccc(Nc2ccccc2)c2nonc12	CCR6 antag 51, APJ antag 52
COc1ccccc1C(=O)NNC(=S)NC(=O)c1cc(OC)c(OC)c(OC)c1	CCR6 antag 58
CSc1ncnc2c1ncn2CCCNCc1ccc(C)o1	none (no result: CCR6 antag, APJ agonist, APJ antag)
Cc1ccc2c(c1)C(=O)C(=O)N2CCOc1ccccc1	CCR6 antag 51
CCC(=O)NC(c1ccc(C)cc1)c1cc([N+](=O)[O-])c2cccnc2c1O (stereo not given)	CXCR6 inh 51.1 (no result: APJ agonist, APJ antag)
FC(F)(F)c1ccc(-c2cccc3c2C2CC3CCN2C(=S)NCCc2ccccc2)cc1 (stereo not given)	none (no result: CCR6 antag, APJ agonist, APJ antag)
CC1(C(=O)O)CCN1C(=O)c1cccc(C(F)(F)F)c1 (stereo not given)	none (no result: CCR6 antag, APJ agonist, APJ antag)
COc1ccccc1-c1cc(C(=O)Nc2cc(C)n(Cc3ccc(Cl)cc3)n2)no1	EBI2 antag 52
C=CCN(CC=C)Cc1cc(=O)oc2cc(OC)ccc12	none (no result: CCR6 antag, APJ agonist, APJ antag)
COc1cc(/C=N/Nc2nc(C)nc3c2cnn3-c2ccccc2)ccc1O	EBI2 antag 56 (no result: APJ agonist, APJ antag)
COC1=C(Br)C(=O)c2nc(C)ccc2C1=O	CXCR6 inh 44 (no result: CCR6 antag, APJ agonist, APJ antag)
Cc1cc(C)cc(N2C(=O)C=CC2=O)c1	CXCR6 inh 95 (no result: CCR6 antag, APJ agonist, APJ antag)
COc1ccc2[nH]c3c(c2c1)CCN1C(=O)C(CC(=O)NCCc2ccccn2)C[C@H](C(=O)N(C(C)C)C(C)C)[C@@]31C (stereo not given in full)	none (no result: APJ agonist, APJ antag)
Cc1cc(S(=O)(=O)c2ccc(Cl)cc2)nc(S(=O)(=O)c2ccc(Cl)cc2)c1C#N	CXCR6 inh 75 (no result: CCR6 antag, APJ agonist, APJ antag)
Cc1ccc(NC(=S)NNc2ccc([N+](=O)[O-])cc2S(=O)(=O)Nc2ccccc2C(=O)O)cc1C	CCR6 antag 68 (no result: APJ agonist, APJ antag)
COc1ccc(NC(=O)COc2cccc3c2CCN(Cc2cccnc2)C3=O)c(OC)c1	none
CC1CCCN(S(=O)(=O)c2ccc(NC(=O)C3CCN(C(=O)C(C)(C)C)CC3)cc2)C1 (stereo not given)	none
COc1ccc(C(=O)NC(=S)Nc2ccccc2N2CCCCC2)cc1[N+](=O)[O-]	CCR6 antag 72
O=C1S/C(=C\c2ccc(N3CCOCC3)o2)C(=O)N1Cc1ccc(F)cc1	EBI2 antag 47
O=C(Nc1cccc(C(F)(F)F)c1)Oc1ccc(Cl)c2cccnc12	CCR6 antag 77, CXCR6 inh 60 (no result: APJ agonist, APJ antag)
Cc1ccc(Cl)cc1N1CCN(C(=O)Cc2c(C(=O)O)[nH]c3ccccc23)CC1	none
COc1ccc(S(=O)(=O)N2CCOCC2)cc1NC(=O)c1ccccc1-c1ccc(C(F)(F)F)cc1	none
Cc1c(C(=O)Nc2nc3ccccc3[nH]2)oc2ccccc12	CCR6 antag 56.3
COc1cc(C=C2C(=O)c3ccccc3C2=O)ccc1O	APJ antag 61
CC(=O)OCC(=O)C1(O)CCC2C3CC(C)C4=CC(=O)C=CC4(C)C3C(O)CC21C (stereo not given)	none (no result: CCR6 antag, APJ agonist, APJ antag)
CC(=O)NC(c1ccccc1)c1cc(Cl)c2cccnc2c1O (stereo not given)	none
Cc1ccc(Cn2c(SCC(=O)N3CC(=O)Nc4ccccc43)nc3ccccc3c2=O)cc1	none
CCCCCCCCCCCCCCC[C@@H](O)[C@@H](N)CO	CCR6 antag 67.5 (no result: APJ agonist, APJ antag)
O=C1NC(=S)S/C1=C/c1ccc(N2CCOCC2)o1	CCR6 antag 62
C=C1C(=O)CC2=C1[C@](Cc1ccc(F)cc1)(C(=O)OC)N(C(=O)c1ccccc1)C2	none (no result: CCR6 antag, APJ agonist, APJ antag)
CC(Oc1ccccc1)C(=O)N1CCC2(CC1)Oc1ccc(F)cc1C(=O)C21CC(c2ccccc2)=NO1 (stereo not given)	EBI2 antag 50
Cc1ccc(S(=O)(=O)N2CCOCC2)cc1NC(=O)COC(=O)C1=COCCO1	none
CS(=O)(=O)N1CCCCC1c1cc(C(=O)NCc2ccc(Cl)c(Cl)c2)no1 (stereo not given)	none (no result: CCR6 antag, APJ agonist, APJ antag)
Cc1c(Cl)cccc1NC(=O)CN1CCC(C(O)(c2ccccc2)c2ccccc2)CC1	EBI2 antag 38.5
COc1cc(/C=C2\SC(=O)N(Cc3ccc(Cl)cc3)C2=O)cc([N+](=O)[O-])c1O	CCR6 antag 56 (no result: APJ agonist, APJ antag)
O=C(Cc1ccccc1[N+](=O)[O-])N1CCN(c2ccccc2F)CC1	none
Nc1nc2ccccc2[nH]1	none
Oc1ccc(N=Nc2nc(-c3ccccc3)c(-c3ccccc3)[nH]2)cc1	CCR6 antag 67, APJ antag 54, CXCR6 inh 53
Nc1ccc2c(c1)C(=O)C(=O)c1ccccc1-2	CCR6 antag 71
Cc1ccc(S(=O)(=O)N2CCCCC2)cc1NC(=O)Cn1ncc(Cl)c(Cl)c1=O	EBI2 antag 63
CCN(CC)C(=O)C1=C(C)N(Cc2ccc(C(C)(C)C)cc2)C(=O)C(CC(=O)NCCCCc2ccccc2)C1 (stereo not given)	none (no result: CCR6 antag, APJ agonist, APJ antag)
O=c1nc2cccc3c2=c(/c1=C(\O)c1ccccc1)c1ccccc1c3=O	CCR6 antag 52.0
Cc1cc(C)c2cccc(NC(=S)NC(=O)c3ccccc3)c2n1	CCR6 antag 69
CCOc1ccc2oc(C(=O)OCC(=O)NC3CCCC3)c(C)c2c1	none
CC1=NOC(=O)/C1=C\c1ccc(-c2ccc(Cl)cc2Cl)o1	APJ agonist 35
CN(C)c1ccc(N=Nc2nccs2)cc1	CXCR6 inh 51 (no result: CCR6 antag, APJ agonist, APJ antag)
CC(C)CNc1ncnc2c1ncn2[C@H]1CN(Cc2ccc(Cl)cc2)C[C@@H](CO)O1	none (no result: CCR6 antag, APJ agonist, APJ antag)
Nc1nn2c(-c3ccccc3)cc(=O)[nH]c2c1N=Nc1ccc(Br)cc1	CXCR6 inh 41 (no result: APJ agonist, APJ antag)

High-throughput results deposited in PubChem BioAssay by Sanford-Burnham Center for Chemical Genomics.
